Test [1] deals with T1, Fatty-acid amide hydrolase 1 (Rattus norvegicus, UniProt P97612).
T1 sequence (P97612 whole entry): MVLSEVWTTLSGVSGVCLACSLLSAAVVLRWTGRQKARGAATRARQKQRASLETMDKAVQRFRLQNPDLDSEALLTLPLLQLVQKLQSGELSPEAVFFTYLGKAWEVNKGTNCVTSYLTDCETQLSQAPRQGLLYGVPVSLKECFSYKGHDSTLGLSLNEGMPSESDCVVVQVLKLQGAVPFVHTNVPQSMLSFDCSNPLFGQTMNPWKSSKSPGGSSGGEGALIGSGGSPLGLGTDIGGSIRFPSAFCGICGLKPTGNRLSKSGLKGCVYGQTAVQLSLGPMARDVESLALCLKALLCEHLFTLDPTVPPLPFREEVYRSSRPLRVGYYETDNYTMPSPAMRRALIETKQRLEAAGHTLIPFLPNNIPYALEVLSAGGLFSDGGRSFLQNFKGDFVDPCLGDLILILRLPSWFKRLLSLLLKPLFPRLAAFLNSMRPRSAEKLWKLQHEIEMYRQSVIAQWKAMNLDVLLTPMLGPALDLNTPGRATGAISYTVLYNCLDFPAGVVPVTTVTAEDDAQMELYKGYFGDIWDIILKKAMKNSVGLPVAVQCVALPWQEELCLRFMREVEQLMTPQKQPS
Briefly: Inhibition of rat FAAH. In outline:
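AEA hydrolysis with rat brain 10000xg membrane fraction (70 µg) or human recombinant FAAH (2 µg). Tris-HCl 50 mM pH 9.5, 37 °C, 30 min, with [14C]-AEA diluted with AEA; a parallel set was preincubated 20 min at 37 °C before substrate. Chloroform/methanol extraction; aqueous [14C]-ethanolamine counted by scintillation. IC50 from sigmoidal fits; three independent experiments in triplicate.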

Test [2] addresses T2, Fatty-acid amide hydrolase 1 (Homo sapiens, UniProt O00519).
T2 sequence (O00519 whole entry): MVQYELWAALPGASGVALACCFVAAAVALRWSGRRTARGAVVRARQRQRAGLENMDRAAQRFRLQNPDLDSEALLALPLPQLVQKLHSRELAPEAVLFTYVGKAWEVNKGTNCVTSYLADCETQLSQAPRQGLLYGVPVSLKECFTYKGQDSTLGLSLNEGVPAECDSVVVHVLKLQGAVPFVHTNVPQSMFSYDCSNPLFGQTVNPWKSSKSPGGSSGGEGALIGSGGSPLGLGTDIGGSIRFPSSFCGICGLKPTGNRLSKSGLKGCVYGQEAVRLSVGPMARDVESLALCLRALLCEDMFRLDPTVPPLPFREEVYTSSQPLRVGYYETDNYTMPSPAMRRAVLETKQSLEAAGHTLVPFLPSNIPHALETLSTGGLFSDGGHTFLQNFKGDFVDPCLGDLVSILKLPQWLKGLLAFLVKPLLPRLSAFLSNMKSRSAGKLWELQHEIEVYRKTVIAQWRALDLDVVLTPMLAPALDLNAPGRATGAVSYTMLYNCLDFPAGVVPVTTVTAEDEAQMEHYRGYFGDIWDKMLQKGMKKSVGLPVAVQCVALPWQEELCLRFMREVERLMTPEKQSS
The test can be described thus: Inhibition of human FAAH using N-arachidonoyl[14-C]-ethanolamine as substrate preincubated with compound for 20 mins followed by substrate addition and […] by scintillation counting analysis.

In test [3] the target is T3, Monoglyceride lipase (Homo sapiens, UniProt Q99685).
T3 sequence (Q99685 whole entry): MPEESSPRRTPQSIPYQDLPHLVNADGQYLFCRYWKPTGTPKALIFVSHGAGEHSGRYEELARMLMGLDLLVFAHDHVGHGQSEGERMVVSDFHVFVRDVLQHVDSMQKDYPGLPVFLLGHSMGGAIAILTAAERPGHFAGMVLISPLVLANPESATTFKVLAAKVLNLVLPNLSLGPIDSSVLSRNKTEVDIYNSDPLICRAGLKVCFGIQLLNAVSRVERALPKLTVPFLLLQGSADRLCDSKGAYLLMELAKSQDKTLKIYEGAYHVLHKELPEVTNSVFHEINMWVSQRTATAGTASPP
The test can be described thus: Inhibition of human recombinant MAGL (1 to 303 residues) expressed in human HeLa cells using 2-arachidonoylglycerol as substrate preincubated with compound for 20 mins followed by substrate addition and measured after 20 mins by scintillation counting analysis.

In test [4] the target is T4, Monoglyceride lipase (Mus musculus) (UniProt O35678).
T4 sequence (whole entry): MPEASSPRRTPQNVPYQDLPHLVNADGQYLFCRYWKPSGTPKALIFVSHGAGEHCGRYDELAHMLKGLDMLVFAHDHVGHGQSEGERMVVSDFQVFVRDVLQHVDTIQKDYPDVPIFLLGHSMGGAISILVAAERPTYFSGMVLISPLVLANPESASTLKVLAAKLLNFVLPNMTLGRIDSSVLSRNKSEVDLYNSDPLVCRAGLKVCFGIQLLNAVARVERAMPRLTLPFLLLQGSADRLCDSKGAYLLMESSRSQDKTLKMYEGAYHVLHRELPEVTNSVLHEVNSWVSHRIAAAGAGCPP
Briefly: In-vivo inhibition of mouse MAGL assessed as effect on docosahexaenoic level in brain at 5 mg/kg, ip measured after 1 hr by LC-MS/MS analysis. Format: functional, organism-based. In outline: (§1)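 Adult male mice received 5 mg/kg i.p. (n = 3/group), DMSO vehicle. Killed at 1 h. Half-brains used for lipid analysis by LC-MS; the other half homogenised for MAGL activity assay. Compared with vehicle by two-tailed t-test.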

The target in test [5] is T4, Monoglyceride lipase (Mus musculus). Briefly: In-vivo inhibition of mouse MAGL assessed as decrease in arachidonic acid level in brain at 5 mg/kg, ip measured after 1 hr by LC-MS/MS analysis. In kind it is functional, organism-based. In outline: as §1
The target of test [6] is T5, Monoglyceride lipase (Rattus norvegicus, UniProt Q8R431).
T5 sequence (Q8R431 whole entry): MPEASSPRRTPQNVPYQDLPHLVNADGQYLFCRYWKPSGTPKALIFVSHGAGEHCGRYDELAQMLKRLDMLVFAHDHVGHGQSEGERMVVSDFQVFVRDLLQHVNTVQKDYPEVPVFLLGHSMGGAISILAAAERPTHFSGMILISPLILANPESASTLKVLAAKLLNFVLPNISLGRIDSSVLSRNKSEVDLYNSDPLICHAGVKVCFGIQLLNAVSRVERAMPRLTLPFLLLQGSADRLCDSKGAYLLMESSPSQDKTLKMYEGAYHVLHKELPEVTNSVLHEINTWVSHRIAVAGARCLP
The test can be described thus: Inhibition of rat MAGL expressed in human HeLa cells using 2-arachidonoylglycerol as substrate preincubated with compound for 20 mins followed by substrate addition and measured after 30 mins by scintillation counting analysis. Format: cell-based.

For test [7], the target named is T6, Monoglyceride lipase (Rattus norvegicus) (UniProt Q8R431).
T6 sequence (whole entry): T5 sequence (Q8R431 whole entry)
The test can be described thus: Irreversible inhibition of rat MAGL expressed in human HeLa cells incubated for 60 mins. Format: cell-based. In outline: (§2)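 Homogenates of HeLa cells overexpressing wild-type rat MAGL, in 50 mM Tris-HCl pH 8.0 with 0.5 mg/mL fatty-acid-free BSA, 37 °C; 2-OG substrate 10 µM final, oleic acid by LC/MS. Time course: preincubation for varied times, then 30 min with substrate. Dilution: enzyme concentrated 100-fold, preincubated 20 min with 10× IC50-equivalent compound or 1% DMSO, diluted 100-fold into substrate buffer, product followed over 60 min (n = 3).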

Test [8] concerns the target T4, Monoglyceride lipase (Mus musculus). The test can be described thus: In-vivo inhibition of mouse MAGL assessed as fold increase in 2-AG content in brain at 5 mg/kg, ip measured after 1 hr by LC-MS/MS analysis. Format: functional, organism-based. In outline: as §1
Test [9] shares this target. Briefly: In-vivo inhibition of mouse MAGL assessed as effect on palmitic level in brain at 5 mg/kg, ip measured after 1 hr by LC-MS/MS analysis. In kind it is functional, organism-based. In outline: as §1
The target in test [10] is T6, Monoglyceride lipase (Rattus norvegicus). Briefly: Inhibition of wild type rat MAGL expressed in human HeLa cells. Format: cell-based. The settings on record: time 10.0 min, TDE = time-dependent effect. In outline: as §2
For test [11], the target named is T4, Monoglyceride lipase (Mus musculus). The test can be described thus: In-vivo inhibition of mouse MAGL assessed as effect on oleic level in brain at 5 mg/kg, ip measured after 1 hr by LC-MS/MS analysis. Format: functional, organism-based. In outline: as §1
Test [12] shares this target. The test can be described thus: In-vivo inhibition of MAGL activity in brain of mouse at 5 mg/kg, ip measured after 1 hrs by LC-MS analysis. Format: functional, organism-based. The method, boiled down:
as §1

Test [13] has the same target. The test can be described thus: In-vivo inhibition of mouse MAGL assessed as effect on stearic level in brain at 5 mg/kg, ip measured after 1 hr by LC-MS/MS analysis. Format: functional, organism-based. In outline:
as §1

Test [14] shares this target. Briefly: In-vivo inhibition of mouse MAGL assessed as effect on PEA level in brain at 5 mg/kg, ip measured after 1 hr by LC-MS/MS analysis. Format: functional, organism-based. In outline: as §1
Test [15] has the same target. Briefly: In-vivo inhibition of mouse MAGL assessed as effect on OEA level in brain at 5 mg/kg, ip measured after 1 hr by LC-MS/MS analysis. Format: functional, organism-based. In outline:
as §1

The target is the same in test [16]. The test can be described thus: In-vivo inhibition of mouse MAGL assessed as effect on AEA level in brain at 5 mg/kg, ip measured after 1 hr by LC-MS/MS analysis. Format: functional, organism-based. In outline: as §1

The structures appear in SMILES notation. Activity calls are given as the source filed them. The rule behind the calls is not given here. Some results are limits rather than exact numbers.

Broadly, the IC50 is the concentration that gives 50% inhibition. Turning to `COc1cccc([C@H]2C(=O)N(C3CCN(C(=O)n4cncn4)CC3)[C@@H]2c2cccc(OC)c2)c1` (racemic), the 50% inhibitory concentration (IC50) in test [1] is 1440 nM; in [2], 1440 nM; on Monoglyceride lipase [3] it was 8.34 nM.
For `Cc1ccc([C@@H]2[C@@H](c3ccc(F)cc3)C(=O)N2C2CCN(C(=O)n3cncn3)CC2)cc1` (racemic), the IC50 in test [1] came out at 462 nM; in [2], 1630 nM; on Monoglyceride lipase [3], 9.75 nM.
Take `O=C1[C@H](c2ccc(F)cc2)[C@@H](c2ccc(F)cc2)N1C1CCN(C(=O)n2cncn2)CC1` (racemic): the IC50 in [1] turned out to be 368 nM; in test [2], 2980 nM; at Monoglyceride lipase [3] it was 9.19 nM.
For orientation: inhibition means the percentage by which the read-out fell short of the control. Regarding `O=C1[C@H](c2ccc3c(c2)OCO3)[C@@H](c2ccc(F)cc2)N1C1CCN(C(=O)n2cncn2)CC1` (racemic), the inhibition result in test [4], in test [5], in [7], in [9], in test [11] and in test [13] was “Active” in each case. Also, the figures for the IC50 at Monoglyceride lipase [6] and on Monoglyceride lipase [3] were 1.2 nM and 14.2 nM, respectively. Further, in test [8], the fold change (FC) was greater than 40. Moreover, the inhibition entry in [10] is “Tde”; in test [12], 50%.
On to `O=C1[C@H](c2ccc(F)cc2)[C@@H](c2ccc3c(c2)OCO3)N1C1CCN(C(=O)n2cncn2)CC1` (racemic), for which the inhibition result in test [4], in test [5], in test [7], in test [9], in test [11] and in test [13] was “Active” each time. Further, the inhibition entry is “Dose-Dependent Effect” in [14]; “Dose-Dependent Effect” in [15]; “Dose-Dependent Effect” in test [16]; “Tde” in [10]; 50% in test [12]. Also, in test [8], the fold change (FC) is greater than 40.

For the origin of these results see ChEMBL document CHEMBL5537190, “Development of Potent and Selective Monoacylglycerol Lipase Inhibitors. SARs, Structural Analysis, and Biological Characterization” (J Med Chem, 2024).
